# Env fusion inh – HIV envelope-mediated fusion inhibition; 1.1% of 360,000 active; HeLa-JRFL Env/CEM21 cell fusion, luciferase; inhibition, % at 12.3 µM;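 active = mean replicate inhibition score of at least 50 and every replicate individually at or above 50; inconclusive = only one of the two criteria met; inactive = mean below 50 and not all replicates reaching 50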;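 note: 0% = plate neutral controls and 100% = maraviroc near 300 nM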
# PGC1a acetyl inh – modulators of PGC1a acetylation; U2OS PGC1a acetylation, AlphaScreen anti-acetyl-lysine; with virally co-expressed GCN5 acetyltransferase; 0.17% of 350,000 active; inhibition, % at 15.6 µM; AID 651687;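 active = every replicate shows inhibition of at least 40%; inconclusive = mean inhibition at least 40% but some replicate below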;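 note: 0% = neutral control wells and 100% = positive control wells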
# rRNA inh HTS – inhibitors of bacterial rRNA selective over humanized ribosomes; E. coli WT GFP vs humanized-ribosome RFP mutants, fluorescence, 24 h; hits give low values; DMSO median 0, no signal -100; GFP signal change (wild-type ribosome), % (test concentration not listed); 1.6% of 350,000 active;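 active = significant combined selectivity score with lowered wild-type GFP, culture density cut under 30%, mutant RFP and density less affected; inactive = any of these conditions unmet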
# Cneo AK release – causes C. neoformans cell lysis | adenylate kinase release luminescence, 4 h; normalised: neutral wells 0, clomiphene wells 100 | AID 651654 | 0.2% of 360,000 active | lysis activity, % at 15 µM;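 active = mean lysis activity across replicates of at least 80%, whatever share of replicates individually reach that level; inactive = mean lysis activity below 80%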
#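 Assay system: C. neoformans cells. Amount: yeast cell density of 5 × 10^6 cells/mL. Technique: AK luminescence. Buffer or medium: YPD. Times: static 4 h at 37 °C with compound, 1 h detection. Dosing: single-point compound dose. Read-out: lysis from increased AK signal.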
# FGF22 binding – shifts melting point of recombinant human FGF22. Q9HCT0. recombinant FGF22 thermal shift, SYPRO orange fluorescence; percent of sucrose octasulfate shift, DMSO zero. activity (Tm shift, normalised), % at 9.99 µM. 1.5% of 340,000 active. AID 651658;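 active = mean Tm shift, scaled 0 neutral to 100 positive control, at about 1.3% or above, every replicate too, limit read from the data; inconclusive = no clear call, values can overlap the other calls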
# ERAP1 inh – ERAP1 (human) enzyme inhibition; Q9NZ08; recombinant ERAP1, Leu-AMC fluorescence, 60 min; inhibition, % at 10.7 µM; 0.15% of 340,000 active; AID 652197;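 active = mean replicate inhibition of at least 30%, or all replicates individually reaching that 30% level; inactive = mean below 30% and not every replicate reaching it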;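 note: 0% = neutral control wells and 100% = L-leucinethiol positive control wells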
# Active calls of the source: *; ? = inconclusive; / = not tested or not shown; [ ] = remark or other dose. Most compounds without a hit are left out; they make up all but 3.5% or so of the library.
SMILES,Env fusion inh,PGC1a acetyl inh,rRNA inh HTS,Cneo AK release,FGF22 binding,ERAP1 inh
Cc1ccc(S(=O)(=O)N(C)C[C@@H]2Oc3ccc(NC(=O)Cc4ccccc4)cc3CC(=O)N([C@H](C)CO)C[C@@H]2C)cc1,77*[16.7 µM],-3,-1,-2,-1,-1
Oc1ccc(N=Nc2n[nH]c(-c3ccc(Cl)cc3)n2)cc1,/,-6,-18*,-11,0,-5
Fc1cccc(NC(=S)NCc2ccc(Cl)cc2)c1,11,/,-57,/,0,-1
CCOc1ccccc1N(C(=O)CNC(=O)c1ccco1)C(C(=O)NC1CCCC1)c1cccnc1 (stereo not given),77*,1,/,0,/,/
CN(C)CCN(Cc1cccs1)c1ccccn1,2,-2,/,4,0,-4
CCOC(=O)C1(Cc2cccc(OC)c2)CCN(CC(O)CO)CC1 (stereo not given),-19,-3,11,-2,0,/
Brc1ccccc1C1Cc2nnccc2CN1 (stereo not given),4,/,-36*,/,0,2
O=C1c2cccc3c(N4CCCCC4)ccc(c23)C(=O)N1CCO,-382,1,/,-5,/,/
O=C(Cc1c(F)cccc1Cl)NCCCn1ccnc1,-34,/,/,1,/,/
CN(C)CCNc1ccc2ncn3c4ccc(O)cc4c(=O)c1c23,50,/,/,/,-1,33*
COC(=O)c1cc(C)nc(Nc2nc(C(N)Cc3ccc(F)cc3)cs2)n1 (stereo not given),18,-4,3,2,0,0
CC(=O)Nc1ccc(NC(=O)c2c(C)nc3ccccn23)cc1,/,-6,/,5,/,/
CCC(C)Nc1cc(C)c(C#N)c2nc3ccccc3n12 (stereo not given),14,10,3,2,0,-23
CC1CCN(c2ccccc2NC(=S)NC(=O)C(C)(C)C)CC1,19,-24,8,/,43*,-4
Cc1ccc(CSCCNC(=O)c2ccc(Cl)c(S(=O)(=O)N3CCOCC3)c2)cc1,85*,-18,/,-4,/,/
O=C(NCCCO)c1ccc2nc(-c3ccco3)c(-c3ccco3)nc2c1,-4,/,2,/,43*,11
Cc1cc(N2C(=O)C(O)=C(C(=O)c3cccs3)C2c2ccc(F)cc2)no1 (stereo not given),11,/,-26*,/,0,1
Cc1[nH]c2ccccc2c1SCC(=O)N1CCCc2ccccc21,69*,/,-23,26,0,4
COc1cccc(S(=O)(=O)N2CCC3(CC2)CN(C(=O)Nc2cccc(F)c2)[C@@H](CO)c2[nH]c4cc(OC)ccc4c23)c1,72*[16.7 µM],/,3,/,0,-5
COc1ccc(-c2nn(C)c(=O)c3ccccc23)cc1NC(=O)COc1ccc(C)cc1,57*,-3,15,2,/,-4
CCCn1c(SCC(=O)Nc2ccccc2N2CCCCC2)nc2c1c(=O)n(C)c(=O)n2C,/,4,-29*,0,0,-7
CCn1c(SCC(=O)NNC(=S)Nc2ccccc2)nnc1-c1ccc(Cl)cc1,12,8,-2,/,0,0
O=C(Cn1cc(C(=O)c2cccs2)c2ccccc21)NCc1ccc2c(c1)OCO2,57*,/,-5,3,0,4
C[C@@H]1CN([C@@H](C)CO)S(=O)(=O)c2ccc(C#CCN(C)C)cc2O[C@H]1CN(C)Cc1ccccc1F,-9[16.7 µM],-16,-31,1,0,1
Cc1ccc(S(=O)(=O)NCC[C@H]2CC[C@@H](NC(=O)NC(C)C)[C@H](CO)O2)cc1,9[16.7 µM],11,5,0,0,0
SMILES,Env fusion inh,PGC1a acetyl inh,rRNA inh HTS,Cneo AK release,FGF22 binding,ERAP1 inh
CN(C)S(=O)(=O)c1ccc(Cl)c(NC(=O)COC(=O)CN2C(=O)C3CCCCC3C2=O)c1 (stereo not given),-7,/,19,/,43*,1
O=c1[nH]c2ccccc2cc1CN(CC1CCCO1)S(=O)(=O)c1ccc(Cl)cc1 (stereo not given),6,-11,-8,-2,-1,0
O=C(O)CCN=Cc1c(O)c2ccccc2oc1=O,11,/,-5,/,43*,3
O=[N+]([O-])c1cnc(Sc2ccncn2)s1,-267,21,5,-4,0,-1
O=C(COC(=O)c1cccnc1Cl)c1ccccc1,/,-1,13,-1,0,-2
CCCn1nc([N+](=O)[O-])c(C(C#N)c2nc3ccccc3s2)c(Cl)c1=O (stereo not given),29,-2,/,-8,/,/
Cc1ccc(-c2csc(NC(=O)CCCc3cccs3)n2)cc1,7,/,/,/,/,/
O=C(NCCO)c1ccc(-c2cnc3cccnn23)cc1,6,/,3,-1,0,4
COc1ccc(CCN2CC(C(=O)N(C)CC(=O)Nc3ccc(Cl)c(C(F)(F)F)c3)CC2=O)cc1OC (stereo not given),36,/,-15,/,-1,-2
Cn1c(CN2CCCC2)nc2cc(NC(=O)C3CCCCC3)ccc21,23,5,/,2,/,/
CCOc1ccc(NC(=O)CN(C)C(=O)c2cc([N+](=O)[O-])ccc2N2CCCCC2)cc1OCC,-28,-8,-4,0,-1,1
Cc1ccc(Nc2nc(N)nc(CN3CCN(Cc4ccc5c(c4)OCO5)CC3)n2)cc1Cl,69*,-3,/,1,/,/
COCC(=O)OCC(=O)N1N=C(c2ccc(Cl)cc2)CC1c1ccco1 (stereo not given),-18,/,-5,/,44*,3
CC(=O)c1cnn(-c2ccc(Cl)cc2)c1C,13,-5,2,-1,0,1
Oc1ccccc1-c1cc(C(F)(F)C(F)F)nc(-c2ccccc2)n1,-37,5,/,0,/,/
O=C(O)c1nn2c(C(F)(F)F)cc(-c3cccs3)nc2c1Cl,-6,/,-20*,/,0,-25
O=[N+]([O-])c1ccc2c(c1)nnn2-c1ccccc1,9,12,14,-1,0,1
CCc1nnc(NS(=O)(=O)c2ccc(NC(=O)c3ccccc3C)cc2)s1,-7,4,-6,-7,43*,5
Cc1ccc(S(=O)(=O)N(Cc2ccccc2)C(C)C)cc1,-3,-5,-24,-5,0,/

# Assay outcomes deposited in PubChem BioAssay by Broad Institute.
